How the values were obtained:
Escherichia coli [1] = experiment: Ability to support the growth of Escherichia coli strain BN3300 from 134 uM stock solution was determined in growth response assay; No growth around disc; type: functional, organism-based
Procedure, shortened: (§1)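 Disc growth-promotion assay on Escherichia coli K12 strains. Each strain was seeded in a soft nutrient agar overlay on nutrient agar plates. The overlay contained 0.1 mM deferriferrichrome A to make the plates iron deficient. Filter paper discs were each loaded with 10 μL of a 50–500 μM aqueous siderophore solution, with hydroxamate content checked by the ferric perchlorate reagent at 480 nm. Plates were incubated at 37 °C, and the diameter of the growth zone was scored at 12 and 24 h.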

Escherichia coli [2] = experiment: Ability to support the growth of Escherichia coli strain RW 193 from 134 uM stock solution was determined in growth response assay; type: functional; procedure, shortened: as §1
Escherichia coli [3] = experiment: Ability to support the growth of Escherichia coli strain BNV3040 from 134 uM stock solution was determined in growth response assay; type: functional; procedure, shortened: as §1
Escherichia coli [4] = experiment: Ability to support the growth of Escherichia coli strain RWB7 from 134 uM stock solution was determined in growth response assay; No growth around disc; type: functional, organism-based; procedure, shortened: as §1
Escherichia coli [5] = experiment: Ability to support the growth of Escherichia coli strain AN193 from 134 uM stock solution was determined in growth response assay; No growth around disc; type: functional, organism-based; procedure, shortened: as §1
Escherichia coli [6] = experiment: Ability to support the growth of Escherichia coli strain BN3300 from uM stock solution was determined in growth response assay; No growth around disc; type: functional, organism-based; procedure, shortened: as §1
Escherichia coli [7] = experiment: Ability to support the growth of Escherichia coli strain RWB7 from 380 uM stock solution was determined in growth response assay; No growth around disc; type: functional, organism-based; procedure, shortened: as §1
Escherichia coli [8] = experiment: Ability to support the growth of Escherichia coli strain RW 193 from 380 uM stock solution was determined in growth response assay; No growth around disc; type: functional, organism-based; procedure, shortened: as §1
Escherichia coli [9] = experiment: Ability to support the growth of Escherichia coli strain BNV3040 from 380 uM stock solution was determined in growth response assay; No growth around disc; type: functional, organism-based; procedure, shortened: as §1
Escherichia coli [10] = experiment: Ability to support the growth of Escherichia coli strain RWV193 from 380 uM stock solution was determined in growth response assay; No growth around disc; type: functional, organism-based; procedure, shortened: as §1
Escherichia coli [11] = experiment: Ability to support the growth of Escherichia coli strain AN193 from 380 uM stock solution was determined in growth response assay; No growth around disc; type: functional, organism-based; procedure, shortened: as §1
Escherichia coli [12] = experiment: Ability to support the growth of Escherichia coli strain BNV3040 from 50 uM stock solution was determined in growth response assay; type: functional; procedure, shortened: as §1
Escherichia coli [13] = experiment: Ability to support the growth of Escherichia coli strain RW 193 from 50 uM stock solution was determined in growth response assay; type: functional; procedure, shortened: as §1
Escherichia coli [14] = experiment: Ability to support the growth of Escherichia coli strain BN3300 from 50 uM stock solution was determined in growth response assay; No growth around disc; type: functional, organism-based; procedure, shortened: as §1
Escherichia coli [15] = experiment: Ability to support the growth of Escherichia coli strain RWB7 from 50 uM stock solution was determined in growth response assay; No growth around disc; type: functional, organism-based; procedure, shortened: as §1
Escherichia coli [16] = experiment: Ability to support the growth of Escherichia coli strain AN193 from 50 uM stock solution was determined in growth response assay; type: functional; procedure, shortened: as §1
Escherichia coli [17] = experiment: Ability to support the growth of Escherichia coli strain RWV193 from 50 uM stock solution was determined in growth response assay; type: functional; procedure, shortened: as §1
Escherichia coli [18] = experiment: Ability to support the growth of Escherichia coli strain BNV3040 from 50&500 uM stock solution was determined in growth response assay; type: functional; procedure, shortened: as §1
Escherichia coli [19] = experiment: Ability to support the growth of Escherichia coli strain RWB7 from 50&500 uM stock solution was determined in growth response assay; No growth around disc; type: functional, organism-based; procedure, shortened: as §1
Escherichia coli [20] = experiment: Ability to support the growth of Escherichia coli strain RW 193 from 50&500 uM stock solution was determined in growth response assay; type: functional; procedure, shortened: as §1
Escherichia coli [21] = experiment: Ability to support the growth of Escherichia coli strain BN3300 from 50&500 uM stock solution was determined in growth response assay; No growth around disc; type: functional, organism-based; procedure, shortened: as §1
Escherichia coli [22] = experiment: Ability to support the growth of Escherichia coli strain AN193 from 50&500 uM stock solution was determined in growth response assay; No growth around disc; type: functional, organism-based; procedure, shortened: as §1
Escherichia coli [23] = experiment: Ability to support the growth of Escherichia coli strain BN3300 from 100 uM stock solution was determined in growth response assay; No growth around disc; type: functional, organism-based; procedure, shortened: as §1
Escherichia coli [24] = experiment: Ability to support the growth of Escherichia coli strain RWV193 from 100 uM stock solution was determined in growth response assay; type: functional; procedure, shortened: as §1
Escherichia coli [25] = experiment: Ability to support the growth of Escherichia coli strain AN193 from 100 uM stock solution was determined in growth response assay; No growth around disc; type: functional, organism-based; procedure, shortened: as §1
Escherichia coli [26] = experiment: Ability to support the growth of Escherichia coli strain RWB7 from 100 uM stock solution was determined in growth response assay; No growth around disc; type: functional, organism-based; procedure, shortened: as §1
Escherichia coli [27] = experiment: Ability to support the growth of Escherichia coli strain RWB7 from 200 uM stock solution was determined in growth response assay; No growth around disc; type: functional, organism-based; procedure, shortened: as §1
Escherichia coli [28] = experiment: Ability to support the growth of Escherichia coli strain RWV193 from 200 uM stock solution was determined in growth response assay; type: functional; procedure, shortened: as §1
Escherichia coli [29] = experiment: Ability to support the growth of Escherichia coli strain BNV3040 from 200 uM stock solution was determined in growth response assay; type: functional; procedure, shortened: as §1
Escherichia coli [30] = experiment: Ability to support the growth of Escherichia coli strain BN3300 from 200 uM stock solution was determined in growth response assay; No growth around disc; type: functional, organism-based; procedure, shortened: as §1
Escherichia coli [31] = experiment: Ability to support the growth of Escherichia coli strain BN3300 from […] was determined in growth response assay; type: functional; procedure, shortened: as §1
Escherichia coli [32] = experiment: Ability to support the growth of Escherichia coli strain AN193 from 50 uM stock solution was determined in growth response assay; No growth around disc; type: functional, organism-based; procedure, shortened: as §1
Escherichia coli [33] = experiment: Ability to support the growth of Escherichia coli strain BNV3040 from 130 uM stock solution was determined in growth response assay; No growth around disc; type: functional, organism-based; procedure, shortened: as §1
Escherichia coli [34] = experiment: Ability to support the growth of Escherichia coli strain RWV193 from 130 uM stock solution was determined in growth response assay; No growth around disc; type: functional, organism-based; procedure, shortened: as §1
Escherichia coli [35] = experiment: Ability to support the growth of Escherichia coli strain BN3300 from 130 uM stock solution was determined in growth response assay; No growth around disc; type: functional, organism-based; procedure, shortened: as §1
Escherichia coli [36] = experiment: Ability to support the growth of Escherichia coli strain RW 193 from 130 uM stock solution was determined in growth response assay; No growth around disc; type: functional, organism-based; procedure, shortened: as §1
Escherichia coli [37] = experiment: Ability to support the growth of Escherichia coli strain RWB7 from 130 uM stock solution was determined in growth response assay; No growth around disc; type: functional, organism-based; procedure, shortened: as §1
Escherichia coli [38] = experiment: Ability to support the growth of Escherichia coli strain AN193 from 130 uM stock solution was determined in growth response assay; No growth around disc; type: functional, organism-based; procedure, shortened: as §1

## CC(=O)N(O)CCCNC(=O)CN(CC(=O)NCCCN(O)C(C)=O)CC(=O)NCCCN(O)C(C)=O
Escherichia coli [1]
  Inhibitory diameter: Not toxic
Escherichia coli [2]
  growth zone diameter: 25 mm
Escherichia coli [3]
  Inhibitory diameter: 25 mm
Escherichia coli [4]
  Inhibitory diameter: Not toxic
Escherichia coli [5]
  Inhibitory diameter: Not toxic

## CC(=O)N(O)CCCNC(=O)c1cc(C(=O)NCCCN(O)C(C)=O)cc(C(=O)NCCCN(O)C(C)=O)c1
Escherichia coli [6]
  Inhibitory diameter: Not toxic
Escherichia coli [7]
  Inhibitory diameter: Not toxic
Escherichia coli [8]
  Inhibitory diameter: Not toxic
Escherichia coli [9]
  Inhibitory diameter: Not toxic
Escherichia coli [10]
  Inhibitory diameter: Not toxic
Escherichia coli [11]
  Inhibitory diameter: Not toxic

## CC(=O)N(O)CCCCCNC(=O)CC(O)(CC(=O)NCCCCCN(O)C(C)=O)C(=O)O [ARTHROBACTIN]
Escherichia coli [12]
  growth zone diameter: < 10 mm
Escherichia coli [13]
  Inhibitory diameter: < 10 mm
Escherichia coli [14]
  Inhibitory diameter: Not toxic
Escherichia coli [15]
  Inhibitory diameter: Not toxic
Escherichia coli [16]
  growth zone diameter: < 10 mm
Escherichia coli [17]
  growth zone diameter: < 10 mm

## CN(O)C(=O)CCCCCNC(=O)CC(CC(=O)NCCCCCC(=O)N(C)O)C(=O)NCCCCCC(=O)N(C)O
Escherichia coli [18]
  Inhibitory diameter: 25 mm
Escherichia coli [19]
  Inhibitory diameter: Not toxic
Escherichia coli [20]
  growth zone diameter: 25 mm
Escherichia coli [21]
  Inhibitory diameter: Not toxic
Escherichia coli [22]
  Inhibitory diameter: Not toxic

## CC(=O)N(O)CCCC1NC(=O)C(CCCN(O)C(C)=O)NC1=O (centres undefined)
Escherichia coli [12]
  growth zone diameter: 25 mm
Escherichia coli [13]
  Inhibitory diameter: 25 mm
Escherichia coli [14]
  Inhibitory diameter: Not toxic
Escherichia coli [15]
  Inhibitory diameter: Not toxic
Escherichia coli [16]
  growth zone diameter: 25 mm
Escherichia coli [17]
  growth zone diameter: 25 mm

## CC(=O)N(O)CCCCCNC(=O)c1cccc(C(=O)NCCCCCN(O)C(C)=O)n1
Escherichia coli [23]
  Inhibitory diameter: Not toxic
Escherichia coli [24]
  Inhibitory diameter: 25 mm
Escherichia coli [25]
  Inhibitory diameter: Not toxic
Escherichia coli [26]
  Inhibitory diameter: Not toxic

## CC(=O)N(O)CCCNC(=O)CC(O)(CC(=O)NCCCN(O)C(C)=O)C(=O)O [SCHIZOKINEN]
Escherichia coli [27]
  Inhibitory diameter: Not toxic
Escherichia coli [28]
  growth zone diameter: 25 mm
Escherichia coli [29]
  growth zone diameter: 25 mm
Escherichia coli [30]
  Inhibitory diameter: Not toxic

## CC(=O)N(O)CCCNC(=O)CC(CC(=O)NCCCN(O)C(C)=O)C(=O)NCCCN(O)C(C)=O
Escherichia coli [23]
  Inhibitory diameter: Not toxic
Escherichia coli [24]
  Inhibitory diameter: 25 mm
Escherichia coli [25]
  Inhibitory diameter: Not toxic
Escherichia coli [26]
  Inhibitory diameter: Not toxic

## CC(=O)N(O)CCCNC(=O)c1cccc(C(=O)NCCCN(O)C(C)=O)n1
Escherichia coli [23]
  Inhibitory diameter: Not toxic
Escherichia coli [24]
  Inhibitory diameter: 25 mm
Escherichia coli [25]
  Inhibitory diameter: Not toxic
Escherichia coli [26]
  Inhibitory diameter: Not toxic

## O=C(N[C@H]1COC(=O)[C@@H](NC(=O)c2cccc(O)c2O)COC(=O)[C@@H](NC(=O)c2cccc(O)c2O)COC1=O)c1cccc(O)c1O [ENTEROBACTIN]
Escherichia coli [31]
  growth zone diameter: 25 mm

## FERRICHROME
Escherichia coli [32]
  Inhibitory diameter: Not toxic
Escherichia coli [14]
  Inhibitory diameter: Not toxic
Escherichia coli [15]
  Inhibitory diameter: Not toxic

## CC(=O)N(O)CCCCCNC(=O)c1cc(C(=O)NCCCCCN(O)C(C)=O)cc(C(=O)NCCCCCN(O)C(C)=O)c1
Escherichia coli [33]
  Inhibitory diameter: Not toxic
Escherichia coli [34]
  Inhibitory diameter: Not toxic
Escherichia coli [35]
  Inhibitory diameter: Not toxic
Escherichia coli [36]
  Inhibitory diameter: Not toxic
Escherichia coli [37]
  Inhibitory diameter: Not toxic
Escherichia coli [38]
  Inhibitory diameter: Not toxic

— ChEMBL document CHEMBL1122956, “Artificial siderophores. 1. Synthesis and microbial iron transport capabilities” (1985)
